Reference: ChEMBL document CHEMBL4196055, “Synthesis and biological evaluation of α-santonin derivatives as anti-hepatoma agents” (Eur J Med Chem, 2018)

Legend:
[1] = system: HepG2; assay: Antiproliferative activity against human HepG2 cells after 24 hrs by CCK-8 assay; format: functional, cell-based; conditions: HepG2, 24 h
In short: (§1)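 Cells in 10% FBS medium with penicillin/streptomycin at 37 °C, 5% CO2; HepG-2 in DMEM, QGY-7703, SMMC-7721 and QSG-7701 in RPMI 1640. Seeded 2 × 10^5 cells/well, grown 24 h, then exposed to five concentrations of compound or 1% DMSO vehicle for 24 h. CCK-8 added for 1 h, absorbance read at 450 nm; IC50 derived from the 5-dose data.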

[2] = system: QGY-7703; assay: Induction of apoptosis in human QGY7703 cells assessed as increase in cleaved caspase 3 level after 24 hrs by Western blot analysis; format: functional, cell-based
In short: (§2)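 QGY-7703 cells subcultured for 24 h, then given compound for 24 h, with DMSO as control. Lysates in buffer with protease inhibitors, protein measured by BCA, equal amounts run on 10% SDS-PAGE and moved to PVDF. Blocked in 5% milk, probed overnight at 4 °C for PARP, cleaved caspase 3, pro-caspase 3 and pro-caspase 9 (1:1000), with GAPDH loading control. IRDye secondaries, densitometry reported as grayscale values.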

[3] = Antiproliferative activity against human QSG7701 cells after 24 hrs by CCK-8 assay; format: cell-based; conditions: QSG7701, 24 h; in short: as §1
[4] = system: QGY-7703; assay: Induction of apoptosis in human QGY7703 cells assessed as early apoptotic cells at 15 uM after 24 hrs by Annexin-V FITC/propidium iodide staining based flow cytometric analysis (reference value: 0.8 to 1%); format: functional
In short: (§3)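 Assay in QGY-7703 cells kept in RPMI 1640 with 10% FBS. Seeded at 5 × 10^5 cells/well for 24 h, then treated for 24 h with 5, 10 or 15 μM compound, DMSO as control. Annexin V-FITC/PI staining for 15 min at room temperature in the dark, then immediate flow cytometry to count the apoptotic fractions.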

[5] = system: QGY-7703; assay: Induction of apoptosis in human QGY7703 cells assessed as necrotic cells at 10 uM after 24 hrs by Annexin-V FITC/propidium iodide staining based flow cytometric analysis (reference value: 0.6 to 0.7%); format: functional; in short: as §3
[6] = system: QGY-7703; assay: Induction of apoptosis in human QGY7703 cells assessed as early apoptotic cells at 5 uM after 24 hrs by Annexin-V FITC/propidium iodide staining based flow cytometric analysis (reference value: 0.8 to 1%); format: functional; in short: as §3
[7] = system: QGY-7703; assay: Induction of apoptosis in human QGY7703 cells assessed as necrotic cells at 15 uM after 24 hrs by Annexin-V FITC/propidium iodide staining based flow cytometric analysis (reference value: 0.6 to 0.7%); format: functional; in short: as §3
[8] = system: SMMC-7721; assay: Antiproliferative activity against human SMMC7721 cells after 24 hrs by CCK-8 assay; format: functional, cell-based; conditions: SMMC-7721, 24 h; in short: as §1
[9] = system: QGY-7703; assay: Antiproliferative activity against human QGY7703 cells after 24 hrs by CCK-8 assay; format: functional, cell-based; conditions: QGY-7703, 24 h; in short: as §1
[10] = system: QGY-7703; assay: Induction of apoptosis in human QGY7703 cells assessed as viable cells at 10 uM after 24 hrs by Annexin-V FITC/propidium iodide staining based flow cytometric analysis (reference value: 94.2 to 94.3%); format: functional; conditions: QGY-7703, 24 h, read-out: Activity; in short: as §3
[11] = system: QGY-7703; assay: Induction of apoptosis in human QGY7703 cells assessed as increase in cleaved PARP level after 24 hrs by Western blot analysis; format: functional, cell-based; in short: as §2
[12] = system: QGY-7703; assay: Induction of apoptosis in human QGY7703 cells assessed as necrotic cells at 5 uM after 24 hrs by Annexin-V FITC/propidium iodide staining based flow cytometric analysis (reference value: 0.6 to 0.7%); format: functional; in short: as §3
[13] = system: QGY-7703; assay: Induction of apoptosis in human QGY7703 cells assessed as early apoptotic cells at 10 uM after 24 hrs by Annexin-V FITC/propidium iodide staining based flow cytometric analysis (reference value: 0.8 to 1%); format: functional; in short: as §3
[14] = system: QGY-7703; assay: Induction of apoptosis in human QGY7703 cells assessed as decrease in pro-caspase 9 level after 24 hrs by Western blot analysis; format: functional, cell-based; in short: as §2
[15] = system: QGY-7703; assay: Induction of apoptosis in human QGY7703 cells assessed as viable cells at 5 uM after 24 hrs by Annexin-V FITC/propidium iodide staining based flow cytometric analysis (reference value: 94.2 to 94.3%); format: functional; conditions: QGY-7703, 24 h, read-out: Activity; in short: as §3
[16] = system: QGY-7703; assay: Induction of apoptosis in human QGY7703 cells assessed as late apoptotic cells at 15 uM after 24 hrs by Annexin-V FITC/propidium iodide staining based flow cytometric analysis (reference value: 4.1 to 4.3%); format: functional; in short: as §3
[17] = system: QGY-7703; assay: Induction of apoptosis in human QGY7703 cells assessed as late apoptotic cells at 10 uM after 24 hrs by Annexin-V FITC/propidium iodide staining based flow cytometric analysis (reference value: 4.1 to 4.3%); format: functional; in short: as §3
[18] = system: QGY-7703; assay: Induction of apoptosis in human QGY7703 cells assessed as viable cells at 15 uM after 24 hrs by Annexin-V FITC/propidium iodide staining based flow cytometric analysis (reference value: 94.2 to 94.3%); format: functional; conditions: QGY-7703, 24 h, read-out: Activity; in short: as §3
[19] = system: HepG2; assay: Antiproliferative activity against human HepG2 cells at 10 uM after 24 hrs by CCK-8 assay relative to control; format: functional
In short: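 HepG-2 grown in DMEM with 10% FBS and penicillin/streptomycin (37 °C, 5% CO2). Seeded 2 × 10^5 cells/well for 24 h, then given a single 10 μM dose or 1% DMSO vehicle for 24 h. CCK-8 reagent for 1 h, A450 read, and percent inhibition calculated against untreated control cells.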

[20] = system: QGY-7703; assay: Induction of apoptosis in human QGY7703 cells assessed as late apoptotic cells at 5 uM after 24 hrs by Annexin-V FITC/propidium iodide staining based flow cytometric analysis (reference value: 4.1 to 4.3%); format: functional; in short: as §3

IC50 [1] [µM] | IC50 [8] [µM] | Compound | Activity [2] | IC50 [3] [µM] | Activity [4] [%] | Activity [5] [%] | Activity [6] [%] | Activity [7] [%] | IC50 [9] [µM] | viability at 10 µM [10] [%] | Activity [11] | Activity [12] [%] | Activity [13] [%] | Activity [14] | viability at 5 µM [15] [%] | Activity [16] [%] | Activity [17] [%] | viability at 15 µM [18] [%] | Activity [19] [%] | Activity [20] [%]
7.1 | 4.24 | C=C1C(=O)O[C@@H]2C3=C(C)[C@@H](OC(=O)c4ccc(Cl)cc4)CC3[C@](C)(OC(C)=O)CC[C@@H]12 (stereo not given in full) | Dose-dependent effect | 46.9 | 24.4 | 0.3 | 20.6 | 0.6 | 10.1 | 63.6 | Dose-dependent effect | 0 | 15.5 | Dose-dependent effect | 77.7 | 63.4 | 20.6 | 11.6 | 72.69 | 1.7
7.51 | 4.08 | C=C1C(=O)O[C@@H]2C3=C(C)[C@@H](OC(=O)/C=C/c4ccc(Cl)cc4)CC3[C@](C)(OC(C)=O)CC[C@@H]12 (stereo not given in full) | Dose-dependent effect | > 100 | 38.1 | 0.2 | 16.6 | 0.5 | 3.06 | 69.7 | Dose-dependent effect | 0 | 11.3 | Dose-dependent effect | 81.6 | 31.7 | 18.8 | 29.6 | 62.92 | 1.8
